Measurements published in ChEMBL document CHEMBL5108049, “Development and Characterization of Type I, Type II, and Type III LIM-Kinase Chemical Probes” (J Med Chem, 2022).

Legend:
[1] = test system: N1E-115; assay: Inhibition of neurite outgrowth in BMP7 stimulated mouse N1E-115 cells transfected with siFMR1 preincubated for 12 hrs followed by BMP7 stimulation for 24 hrs; type: functional, cell-based; conditions: dose 0.05-5 µM, time 36.0 hrs, DDE = dose-dependent effect
In short: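 At 60 h, the medium was switched to 0.2% FBS containing inhibitor (0.05, 0.5 or 5 μM; DMSO stock) or DMSO for 12 h, then 10 ng/mL BMP7 was added for 24 h. The percentage of cells with neurites longer than one cell body was counted by microscopy, ≥100 cells per condition; mean + SD, N = 4.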

[2] = molecular target: T1, LIM domain kinase 2 (Homo sapiens, UniProt P53671); assay: Binding affinity to recombinant LIMK2 (330 to 632 residues) (unknown origin) expressed in baculovirus infected insect cells assessed as change in melting temperature at 10 uM by differential scanning fluorimetry
Target sequence in this assay (P53671 whole entry, looked up, the tested form may be a part): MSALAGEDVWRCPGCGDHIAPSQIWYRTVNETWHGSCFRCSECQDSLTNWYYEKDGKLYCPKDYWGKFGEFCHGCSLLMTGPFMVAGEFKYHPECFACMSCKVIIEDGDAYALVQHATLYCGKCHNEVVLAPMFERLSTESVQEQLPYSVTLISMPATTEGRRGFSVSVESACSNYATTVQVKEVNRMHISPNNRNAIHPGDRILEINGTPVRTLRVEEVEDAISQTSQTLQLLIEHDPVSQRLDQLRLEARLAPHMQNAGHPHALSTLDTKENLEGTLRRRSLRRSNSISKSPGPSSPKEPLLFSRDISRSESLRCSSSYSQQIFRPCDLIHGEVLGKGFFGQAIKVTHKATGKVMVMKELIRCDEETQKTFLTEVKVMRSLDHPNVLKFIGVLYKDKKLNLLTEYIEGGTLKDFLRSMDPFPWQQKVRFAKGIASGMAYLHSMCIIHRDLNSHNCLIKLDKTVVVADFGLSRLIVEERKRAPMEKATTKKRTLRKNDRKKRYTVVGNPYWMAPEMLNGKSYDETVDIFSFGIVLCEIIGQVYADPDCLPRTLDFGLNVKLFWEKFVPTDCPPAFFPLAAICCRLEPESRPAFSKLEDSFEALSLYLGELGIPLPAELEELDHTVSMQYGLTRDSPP

[3] = molecular target: T2, LIM domain kinase 1 (Homo sapiens, UniProt P53667); assay: Binding affinity to recombinant LIMK1 (330 to 637 residues) (unknown origin) expressed in baculovirus infected insect cells assessed as change in melting temperature at 10 uM by differential scanning fluorimetry
Target sequence in this assay (P53667 whole entry, looked up, the tested form may be a part): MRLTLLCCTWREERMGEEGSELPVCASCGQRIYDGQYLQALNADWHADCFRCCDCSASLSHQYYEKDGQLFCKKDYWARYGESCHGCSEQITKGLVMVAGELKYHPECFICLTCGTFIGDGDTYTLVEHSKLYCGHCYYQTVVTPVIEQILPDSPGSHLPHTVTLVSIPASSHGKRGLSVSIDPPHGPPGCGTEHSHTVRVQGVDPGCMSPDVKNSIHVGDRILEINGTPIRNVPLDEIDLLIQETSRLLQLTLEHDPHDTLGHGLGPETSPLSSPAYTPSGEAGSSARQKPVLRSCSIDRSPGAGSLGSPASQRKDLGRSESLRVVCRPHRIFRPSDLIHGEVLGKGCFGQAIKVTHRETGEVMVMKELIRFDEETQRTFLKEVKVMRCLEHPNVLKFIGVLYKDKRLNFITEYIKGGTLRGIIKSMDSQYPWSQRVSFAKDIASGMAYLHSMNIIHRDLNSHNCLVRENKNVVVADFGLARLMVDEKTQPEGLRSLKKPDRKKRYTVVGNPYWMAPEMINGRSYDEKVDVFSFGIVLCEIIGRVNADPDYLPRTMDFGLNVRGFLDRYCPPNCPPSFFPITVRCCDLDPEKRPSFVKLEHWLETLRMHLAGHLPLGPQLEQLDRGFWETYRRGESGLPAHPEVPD

[4] = molecular target: T2, LIM domain kinase 1; assay: Inhibition of recombinant full length LIMK1 (330 to 637 residues) (unknown origin) expressed in HEK293T cells incubated for 2 hrs in presence of tracer K10 by NanoBRET assay; type: cell-based
Target sequence in this assay (P53667 whole entry, the tested form may be a part): as the sequence (P53667 whole entry, looked up, the tested form may be a part) above

[5] = molecular target: T1, LIM domain kinase 2; assay: Inhibition of recombinant full length LIMK2 (330 to 632 residues) (unknown origin) expressed in HEK293T cells incubated for 2 hrs in presence of tracer K10 by NanoBRET assay; type: cell-based
Target sequence in this assay (P53671 whole entry, the tested form may be a part): as the sequence (P53671 whole entry, looked up, the tested form may be a part) above

CC(C)C(=O)Nc1ncc(C(=O)NCCN(Cc2ccccc2)C(=O)c2ccc(S(=O)(=O)Nc3ccccc3)cc2)s1
inhibition [1]: Dde

CN(CCc1ccccc1)C(=O)c1ccc(S(=O)(=O)Nc2ccccc2)cc1
ΔTm [2]: 3.2 °C
ΔTm [3]: 1.3 °C

CN(Cc1ccccc1)C(=O)c1ccc(S(=O)(=O)NCCc2ccccc2)cc1
ΔTm [2]: 0.1 °C
ΔTm [3]: 0.9 °C

CN(Cc1ccccc1)C(=O)c1ccc(S(=O)(=O)Nc2cccc(Cl)c2)cc1
ΔTm [3]: 0.9 °C

CCCCN(Cc1ccccc1)C(=O)c1ccc(S(=O)(=O)Nc2ccccc2)cc1
inhibition [1]: Dde

CC(C)C(=O)Nc1ncc(-c2cc(C(F)F)nn2-c2c(Cl)cccc2Cl)s1
inhibition [1]: Dde

O=C(c1ccc(S(=O)(=O)Nc2ccccc2)cc1)N(CCc1ccccc1)Cc1ccccc1
IC50 [4]: 251 nM
ΔTm [3]: 8.6 °C
IC50 [5]: 92 nM

CN(Cc1ccccc1)C(=O)c1ccc(S(=O)(=O)Nc2ccccc2)cc1
ΔTm [3]: 4.5 °C

O=C(c1ccc(S(=O)(=O)Nc2ccccc2)cc1)N(CCc1cn(Cc2ccccc2)nn1)Cc1ccccc1
IC50 [4]: 472 nM
ΔTm [2]: 12.3 °C
ΔTm [3]: 6.8 °C
IC50 [5]: 121 nM
